Test results as given in ChEMBL document CHEMBL4371072, “Structure-Activity Relationship Studies and Plasmodium Life Cycle Profiling Identifies Pan-Active N-Aryl-3-trifluoromethyl Pyrido[1,2- a]benzimidazoles Which Are Efficacious in an in Vivo Mouse Model of Malaria” (J Med Chem, 2019).
pIC50: −log10 of the molar value.

How the values were obtained:
[1] = Tmax in C57B1/6 mouse at 20 mg/kg, po by LC-MS/MS analysis; format: ADME, organism-based; conditions: in vivo
Method in brief: (§1)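 Mouse oral PK: C57B1/6 mice (n=3) dosed orally at 20 mg/kg. Blood concentrations followed over time; values are means of 3 mice.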

CHO = experiment: Cytotoxicity against CHO cells after 48 hrs by MTT assay; format: cell-based; conditions: Cricetulus griseus
hERG (KCNH2) [2] = molecular target: T1, hERG (KCNH2) (Homo sapiens, UniProt Q12809); experiment: Inhibition of human ERG expressed in CHO cells assessed as reduction in peak channel current at 0.3 uM by IonWork patch-clamp electrophysiology method relative to control; format: cell-based; conditions: CHO cells expressing human ERG
[3] = Lipophilicity, log D of the compound; format: physicochemical; conditions: octanol/water
Method in brief: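 LogD computed with ChemDraw 16.0.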

[4] = Oral bioavailability in C57B1/6 mouse at 20 mg/kg by LC-MS/MS analysis; format: ADME, organism-based; conditions: in vivo
Method in brief: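 Oral bioavailability from C57B1/6 mice dosed 20 mg/kg orally (n=3), referenced to a separate intravenous set at 2 mg/kg (n=2) formulated in dimethylacetamide/polyethylene glycol/propylene glycol–ethanol (4:1), ratio 1:3:6.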

[5] = Half life in C57B1/6 mouse at 20 mg/kg, po by LC-MS/MS analysis; format: ADME, organism-based; conditions: in vivo; method in brief: as §1
[6] = AUC (0 to infinity) in C57B1/6 mouse at 20 mg/kg, po by LC-MS/MS analysis; format: ADME, organism-based; design: dose 20 mg/kg, time infinity, route oral; conditions: in vivo; method in brief: as §1
[7] = Solubility of the compound; format: physicochemical
Plasmodium berghei [8] = experiment: Antimalarial activity against GFP-fused Plasmodium berghei ANKA infected in NMRI mouse assessed as host mean survival time at 50 mg/kg, po administered consecutively at 4, 24, 48 and 72 hrs post infection; format: functional
Method in brief: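 NMRI mice infected intravenously with P. berghei; oral treatment at 4, 24, 48 and 72 h post-infection (4 x 50 mg/kg), vehicle to controls; reference drug 4 x 30 mg/kg orally on four consecutive days. Parasitemia compared with untreated controls; mean survival days recorded; cure if no parasitemia 30 days after treatment.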

[9] = Clearance in C57B1/6 mouse at 2 mg/kg, iv by LC-MS/MS analysis; format: ADME, organism-based; conditions: in vivo
Method in brief: (§2)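 Mouse IV PK: C57B1/6 mice (n=2) given 2 mg/kg intravenously as a solution in dimethylacetamide, polyethylene glycol and propylene glycol/ethanol (4:1) at ratio 1:3:6. Blood concentrations followed over time; values are means of 2 mice.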

[10] = AUC (0 to infinity) in C57B1/6 mouse at 2 mg/kg, iv by LC-MS/MS analysis; format: ADME, organism-based; design: dose 2 mg/kg, route intravenous, time infinity; conditions: in vivo; method in brief: as §2
[11] = Ratio of Cmax in C57B1/6 mouse at 20 mg/kg, po to IC50 for chloroquine-sensitive asexual blood stage of Plasmodium falciparum NF54 infected in human RBC; format: ADME, organism-based; conditions: in vivo
[12] = Selectivity index, ratio of IC50 for CHO cells to IC50 for chloroquine-sensitive asexual blood stage of Plasmodium falciparum NF54 infected in human RBC; format: toxicity; conditions: Chinese hamster, read-out: Ratio IC50
Method in brief: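 Selectivity index taken as the ratio of the CHO-cell IC50 to the P. falciparum NF54 IC50.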

hERG (KCNH2) [13] = molecular target: T1, hERG (KCNH2); experiment: Inhibition of human ERG expressed in CHO cells assessed as reduction in peak channel current at 10 uM by IonWork patch-clamp electrophysiology method relative to control; format: cell-based; conditions: CHO cells expressing human ERG
Method in brief: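 hERG potassium channel profiled by IonWorks patch-clamp electrophysiology, with 10 μM as the highest concentration tested. Values are the mean of 3 results from experiments run as biological and technical triplicates.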

[14] = Resistance index, ratio of IC50 for chloroquine-resistant asexual blood stage of Plasmodium falciparum K1 infected in human RBC to IC50 for chloroquine-sensitive asexual blood stage of Plasmodium falciparum NF54 infected in human RBC; format: functional
[15] = Time at which blood concentration stays above in vitro antiplasmodial Plasmodium falciparum NF54 IC50 in C57B1/6 mouse at 20 mg/kg, po; format: ADME, organism-based; conditions: in vivo
Plasmodium berghei [16] = experiment: Antimalarial activity against GFP-fused Plasmodium berghei ANKA infected in NMRI mouse assessed as inhibition of parasitemia at 50 mg/kg, po administered consecutively at 4, 24, 48 and 72 hrs post infection by flow cytometry relative to control; format: functional
Method in brief: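 NMRI mice infected intravenously with P. berghei; oral treatment at 50 mg/kg given 4, 24, 48 and 72 h post-infection (4 x 50 mg/kg). Control mice received vehicle only. Parasitemia of treated animals compared with that of untreated controls. Mice counted as cured if no parasitemia was detected 30 days after treatment.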

Plasmodium falciparum [17] = experiment: Antiplasmodial activity against chloroquine-sensitive asexual blood stage of Plasmodium falciparum NF54 infected in human RBC assessed as reduction in [3H]hypoxanthine incorporation preincubated for 48 hrs followed by [3H]hypoxanthine addition measured after 24 hrs by liquid scintillation counting method; format: functional, organism-based
Method in brief: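 Asexual blood-stage P. falciparum NF54 assay, run as a modified [3H]-hypoxanthine incorporation assay. Values are the mean of n ≥ 2 assays; determinations differing more than 3-fold were excluded. Chloroquine and artesunate served as controls.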

Plasmodium berghei [18] = experiment: Antimalarial activity against liver stage form of luciferase transfected Plasmodium berghei sporozoites infected in human HuH7 cells preincubated with host cells for 1 hr followed by plasmodial infection and measured after 48 hrs by bioluminescence method; format: functional, organism-based; conditions: Huh-7
[19] = Half life in Balb/c mouse liver microsomes at 0.1 uM in presence of NADPH by LC-MS/MS analysis; conditions: liver microsomes
[20] = Metabolic stability in human liver microsomes assessed as parent compound remaining at 0.1 uM after 30 mins in presence of NADPH by LC-MS/MS analysis; conditions: liver microsomes
[21] = Half life in C57B1/6 mouse at 2 mg/kg, iv by LC-MS/MS analysis; format: ADME, organism-based; conditions: in vivo; method in brief: as §2
Plasmodium falciparum [22] = experiment: Antiplasmodial activity against chloroquine-sensitive final late stage of Plasmodium falciparum NF54-Mal8p1.16-GFP-Luc gametocytes after 24 hrs by BacTiter-Glo assay; format: functional, organism-based; conditions: NF54, 24 h
Method in brief: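 Late-stage PfNF54 gametocytes produced in vitro; gametocytocidal IC50 via luciferase reporter and ATP bioluminescence platforms; n=3 independent biological replicates in technical triplicates, ± S.E.M.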

[23] = Cmax in C57B1/6 mouse at 20 mg/kg, po by LC-MS/MS analysis; format: ADME, organism-based; design: dose 20 mg/kg, route oral; conditions: in vivo; method in brief: as §1
[24] = Metabolic stability in Balb/c mouse liver microsomes assessed as parent compound remaining at 0.1 uM after 30 mins in presence of NADPH by LC-MS/MS analysis; conditions: liver microsomes
[25] = Volume of distribution in C57B1/6 mouse at 2 mg/kg, iv by LC-MS/MS analysis; format: ADME, organism-based; conditions: in vivo; method in brief: as §2
[26] = Half life in human liver microsomes at 0.1 uM in presence of NADPH by LC-MS/MS analysis; conditions: liver microsomes
Plasmodium falciparum [27] = experiment: Antiplasmodial activity against chloroquine-resistant asexual blood stage of Plasmodium falciparum K1 infected in human RBC assessed as reduction in [3H]hypoxanthine incorporation preincubated for 48 hrs followed by [3H]hypoxanthine addition measured after 24 hrs by liquid scintillation counting method; format: functional, organism-based
Method in brief: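 Asexual blood-stage P. falciparum K1 (multidrug resistant) screened by modified [3H]-hypoxanthine incorporation assay; IC50 as mean of n ≥ 2 assays, replicates differing above 3-fold excluded; chloroquine and artesunate controls.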

[28] = molecular target: Voltage-gated inwardly rectifying potassium channel KCNH2 (Homo sapiens, UniProt Q12809); experiment: Inhibition of human ERG expressed in CHO cells assessed as reduction in peak channel current by IonWork patch-clamp electrophysiology method; format: cell-based
Sequence of Voltage-gated inwardly rectifying potassium channel KCNH2 (Q12809 whole entry): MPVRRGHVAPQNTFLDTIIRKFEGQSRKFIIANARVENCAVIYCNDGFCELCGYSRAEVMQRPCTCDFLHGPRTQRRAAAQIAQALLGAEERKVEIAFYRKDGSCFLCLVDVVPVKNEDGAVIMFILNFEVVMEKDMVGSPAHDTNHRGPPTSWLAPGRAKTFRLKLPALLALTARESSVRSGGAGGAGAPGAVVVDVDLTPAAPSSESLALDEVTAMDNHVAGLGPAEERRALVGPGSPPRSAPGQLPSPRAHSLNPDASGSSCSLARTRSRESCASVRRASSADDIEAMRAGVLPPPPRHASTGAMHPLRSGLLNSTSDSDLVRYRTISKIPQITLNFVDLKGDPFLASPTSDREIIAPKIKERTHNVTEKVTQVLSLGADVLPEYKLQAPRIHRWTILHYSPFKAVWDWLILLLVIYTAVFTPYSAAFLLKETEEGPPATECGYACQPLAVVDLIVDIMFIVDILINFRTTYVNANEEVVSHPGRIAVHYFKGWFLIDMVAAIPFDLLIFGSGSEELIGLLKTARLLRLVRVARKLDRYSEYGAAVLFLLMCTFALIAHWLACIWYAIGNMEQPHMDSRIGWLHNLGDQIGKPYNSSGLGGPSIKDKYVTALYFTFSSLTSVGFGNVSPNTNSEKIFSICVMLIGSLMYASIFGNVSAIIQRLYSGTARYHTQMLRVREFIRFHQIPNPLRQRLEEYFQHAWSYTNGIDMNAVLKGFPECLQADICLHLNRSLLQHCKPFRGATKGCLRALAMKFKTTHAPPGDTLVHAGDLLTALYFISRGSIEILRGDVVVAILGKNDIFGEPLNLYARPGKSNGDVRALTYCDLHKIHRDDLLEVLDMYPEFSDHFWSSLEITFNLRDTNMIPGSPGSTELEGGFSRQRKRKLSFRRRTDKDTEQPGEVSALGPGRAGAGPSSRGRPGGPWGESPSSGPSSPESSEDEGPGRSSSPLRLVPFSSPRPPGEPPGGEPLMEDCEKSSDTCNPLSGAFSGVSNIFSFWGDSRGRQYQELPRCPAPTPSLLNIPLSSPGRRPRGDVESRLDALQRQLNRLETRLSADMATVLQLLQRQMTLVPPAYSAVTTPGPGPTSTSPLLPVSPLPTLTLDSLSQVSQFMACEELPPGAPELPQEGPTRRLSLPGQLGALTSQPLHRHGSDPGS

T1 sequence (Q12809 whole entry): as above

`N#Cc1c(C(F)(F)F)cc(Nc2ccc(OC(F)(F)F)cc2)n2c1nc1ccccc12` gave a Tmax [1] of 5 h, a pIC50 (CHO) of 4.75 and an inhibition at 0.3 µM (hERG (KCNH2) [2]) of 7.51%. The logD [3] was 5.34, the bioavailability [4] was 2% and the half-life [5] was 7.86 h. For the same molecule, the AUC [6] was 19.4 µM·h, the solubility [7] was < 5 µM and the MST (Plasmodium berghei [8]) was 12 days. The clearance [9] was 0.97 mL/min/kg, the AUC [10] was 79.6 µM·h and the Ratio [11] was 6. For the same molecule, the selectivity ratio [12] was 103, the inhibition at 10 µM (hERG (KCNH2) [13]) was < 40% and the Ratio IC50 [14] was 0.88. For the same molecule, the Time [15] was > 20 h, the inhibition in vivo at 50 mg/kg (Plasmodium berghei [16]) was 98% and the pIC50 (Plasmodium falciparum [17]) was 6.77. For the same molecule, the pIC50 (Plasmodium berghei [18]) was 6.96, the half-life at 0.1 µM [19] was > 2.5 h and the remaining at 0.5 h, 0.1 µM [20] was > 99%. The half-life [21] was 11.4 h, the pIC50 (Plasmodium falciparum [22]) was 5.48 and the Cmax [23] was 1100 nM. For the same molecule, the remaining at 0.5 h, 0.1 µM [24] was > 99%, the Vd [25] was 0.9 L/kg and the half-life at 0.1 µM [26] was > 2.5 h. For the same molecule, the pIC50 (Plasmodium falciparum [27]) was 6.82 and the pIC50 [28] was < 5.00.
